Source: ChEMBL document CHEMBL5528045, “Discovery of Orally Bioavailable FmlH Lectin Antagonists as Treatment for Urinary Tract Infections” (J Med Chem, 2024)

Key:
FmlH (Escherichia coli) = assay: Inhibition of C-terminal 6His-tagged biotinylated FmIH (Escherichia coli CFT073) expressed in Escherichia coli C600 cells incubated for 1 hr
[1] = Initial plasma concentration in mouse at 3 mg/kg, iv by LC-MS/MS method; type: ADME, organism-based
How it was run: (§1)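 Single dose in mice, given 3 mg/kg intravenously or 10 mg/kg orally. Plasma was followed over 8 h, and the mean plasma concentration-time profile was used. Oral bioavailability (%F) was calculated from the IV and PO exposures.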

[2] = Half-life in mouse at 3 mg/kg, iv by LC-MS/MS method; type: ADME, organism-based; details: in vivo
How it was run: as §1

[3] = Volume of distribution at steady state in mouse at 3 mg/kg, iv by LC-MS/MS method; type: ADME, organism-based; details: in vivo, read-out: Vdss
How it was run: as §1

[4] = Clearance in mouse at 3 mg/kg, iv by LC-MS/MS method; type: ADME, organism-based; details: in vivo
How it was run: as §1

[5] = Tlast in mouse at 3 mg/kg, iv by LC-MS/MS method; type: ADME, organism-based; details: in vivo
How it was run: as §1

[6] = AUC(0 to last) in mouse at 3 mg/kg, iv by LC-MS/MS method; type: ADME, organism-based; details: in vivo
How it was run: as §1

[7] = AUCinfinity in mouse at 3 mg/kg, iv by LC-MS/MS method; type: ADME, organism-based; details: in vivo
How it was run: as §1

[8] = Mean residence time(0 to last) in mouse at 3 mg/kg, iv by LC-MS/MS method; type: ADME, organism-based; details: in vivo
How it was run: as §1

[9] = Mean residence time(0 to infinity) in mouse at 3 mg/kg, iv by LC-MS/MS method; type: ADME, organism-based; details: in vivo
How it was run: as §1

[10] = AUCextra in mouse at 3 mg/kg, iv by LC-MS/MS method; type: ADME, organism-based; details: in vivo
How it was run: as §1

[11] = AUMCextra in mouse at 3 mg/kg, iv by LC-MS/MS method; type: ADME, organism-based; details: in vivo
How it was run: as §1

[12] = Cmax in mouse at 10 mg/kg, po by LC-MS/MS method; type: ADME, organism-based; details: in vivo
How it was run: as §1

[13] = Tmax in mouse at 10 mg/kg, po by LC-MS/MS method; type: ADME, organism-based; details: in vivo
How it was run: as §1

[14] = Half life in mouse at 10 mg/kg, po by LC-MS/MS method; type: ADME, organism-based; details: in vivo
How it was run: as §1

[15] = AUC(0 to last) in mouse at 10 mg/kg, po by LC-MS/MS method; type: ADME, organism-based; details: in vivo
How it was run: as §1

[16] = AUC(0 to infinity) in mouse at 10 mg/kg, po by LC-MS/MS method; type: ADME, organism-based; details: in vivo
How it was run: as §1

[17] = MRT(0 to last) in mouse at 10 mg/kg, po by LC-MS/MS method; type: ADME, organism-based; details: in vivo
How it was run: as §1

[18] = MRT(0 to infinity) in mouse at 10 mg/kg, po by LC-MS/MS method; type: ADME, organism-based; details: in vivo
How it was run: as §1

[19] = AUCextra in mouse at 10 mg/kg, po by LC-MS/MS method; type: ADME, organism-based; details: in vivo
How it was run: as §1

[20] = AUMCextra in mouse at 10 mg/kg, po by LC-MS/MS method; type: ADME, organism-based; details: in vivo
How it was run: as §1

[21] = Oral bioavailability in mouse at 10 mg/kg by LC-MS/MS method; type: ADME, organism-based; details: in vivo
How it was run: as §1

[22] = Tlast in mouse at 10 mg/kg, po by LC-MS/MS method; type: ADME, organism-based; details: in vivo
How it was run: as §1

[23] = Drug concentration in mouse urine at 2 mg/kg, po measured at 24 hrs by HPLC-MS/MS analysis; type: ADME, organism-based; details: read-out: Ct
How it was run: (§2)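 9-week-old C3H/HeN mice, n=5 per dose group, were dosed once by oral gavage. The compound was in 1% methyl cellulose, vortexed, sonicated 20 min, warmed at 50 °C for 10 min and vortexed again just before dosing. Mean urine concentration is reported.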

[24] = Drug concentration in mouse urine at 20 mg/kg, po measured at 24 hrs by HPLC-MS/MS analysis; type: ADME, organism-based; details: read-out: Ct
How it was run: as §2

Compound: CC(=O)N[C@H]1[C@H](Oc2cccc(C(F)(F)F)c2-c2cccc(NS(C)(=O)=O)c2)O[C@H](CO)[C@H](O)[C@@H]1O
- IC50 (FmlH (Escherichia coli)): 35 nM

Compound: CC(=O)N[C@H]1[C@H](Oc2ccccc2-c2cccc(NS(C)(=O)=O)c2)O[C@H](CO)[C@H](O)[C@@H]1O
- IC50 (FmlH (Escherichia coli)): 230 nM

Compound: CS(=O)(=O)Nc1cccc(-c2ccccc2O[C@@H]2O[C@H](CO)[C@H](O)[C@H](O)[C@H]2O)c1
- IC50 (FmlH (Escherichia coli)): 1600 nM

Compound: CS(=O)(=O)Nc1cccc(-c2ccccc2C[C@@H]2O[C@H](CO)[C@H](O)[C@H](O)[C@H]2[N+](=O)[O-])c1
- IC50 (FmlH (Escherichia coli)): > 50000 nM

Compound: CC(=O)N[C@H]1[C@H](Oc2cccc(C(F)(F)F)c2-c2ccc(F)c(NS(C)(=O)=O)c2)O[C@H](CO)[C@H](O)[C@@H]1O
- IC50 (FmlH (Escherichia coli)): 890 nM

Compound: CC(=O)N[C@H]1[C@H](Oc2cccc(C(F)(F)F)c2-c2cc(F)cc(C#N)c2)O[C@H](CO)[C@H](O)[C@@H]1O
- IC50 (FmlH (Escherichia coli)): 2000 nM

Compound: CC(=O)N[C@H]1[C@H](Oc2cccc(C(F)(F)F)c2-c2cccc(F)c2)O[C@H](CO)[C@H](O)[C@@H]1O
- IC50 (FmlH (Escherichia coli)): 480 nM

Compound: CC(=O)N[C@H]1[C@H](Oc2cccc(C(F)(F)F)c2-c2cccc(F)c2F)O[C@H](CO)[C@H](O)[C@@H]1O
- IC50 (FmlH (Escherichia coli)): 590 nM

Compound: CC(=O)N[C@H]1[C@H](Oc2cccc(C(F)(F)F)c2-c2ccc(F)c(F)c2F)O[C@H](CO)[C@H](O)[C@@H]1O
- IC50 (FmlH (Escherichia coli)): 700 nM

Compound: CC(=O)N[C@H]1[C@H](Oc2cccc(C(F)(F)F)c2-c2cccc(C(=O)NS(C)(=O)=O)c2)O[C@H](CO)[C@H](O)[C@@H]1O
- IC50 (FmlH (Escherichia coli)): 310 nM

Compound: CS(=O)(=O)Nc1cccc(-c2ccccc2C[C@@H]2O[C@H](CO)[C@H](O)[C@H](O)[C@H]2O)c1
- IC50 (FmlH (Escherichia coli)): 15000 nM

Compound: CC(=O)N[C@@H]1[C@@H](O)[C@@H](O)[C@@H](CO)O[C@H]1C(=O)Nc1ccccc1-c1cccc(NS(C)(=O)=O)c1
- IC50 (FmlH (Escherichia coli)): 6900 nM

Compound: CC(=O)N[C@H]1[C@H](Oc2cccc(C(F)(F)F)c2-c2cc(F)cc(C(F)(F)F)c2)O[C@H](CO)[C@H](O)[C@@H]1O
- IC50 (FmlH (Escherichia coli)): 9000 nM

Compound: CC(=O)N[C@@H]1[C@@H](O)[C@@H](O)[C@@H](CO)O[C@H]1Cc1ccccc1-c1cccc(NS(C)(=O)=O)c1
- IC50 (FmlH (Escherichia coli)): 15000 nM

Compound: CC(=O)N[C@H]1[C@H](Oc2cccc(C(F)(F)F)c2-c2ccc(F)c(NS(=O)(=O)c3ccccc3)c2)O[C@H](CO)[C@H](O)[C@@H]1O
- IC50 (FmlH (Escherichia coli)): 190 nM

Compound: CC(=O)N[C@H]1[C@H](Oc2cccc(C(F)(F)F)c2-c2ccc3ccn(S(C)(=O)=O)c3c2)O[C@H](CO)[C@H](O)[C@@H]1O
- IC50 (FmlH (Escherichia coli)): 600 nM

Compound: CC(=O)N[C@H]1[C@H](Oc2cccc(C(F)(F)F)c2-c2cc(F)cc(F)c2)O[C@H](CO)[C@H](O)[C@@H]1O
- IC50 (FmlH (Escherichia coli)): 6000 nM

Compound: CC(=O)N[C@H]1[C@H](Oc2cccc(C(F)(F)F)c2-c2cc(C#N)cc(C(F)(F)F)c2)O[C@H](CO)[C@H](O)[C@@H]1O
- IC50 (FmlH (Escherichia coli)): 6000 nM

Compound: CC(=O)N[C@H]1[C@H](Oc2cccc(C(F)(F)F)c2-c2ccc(F)cc2F)O[C@H](CO)[C@H](O)[C@@H]1O
- IC50 (FmlH (Escherichia coli)): 320 nM

Compound: CC(=O)N[C@H]1[C@H](Oc2cccc(C(F)(F)F)c2-c2cccc(CC#N)c2)O[C@H](CO)[C@H](O)[C@@H]1O
- IC50 (FmlH (Escherichia coli)): 800 nM

Compound: CC(=O)N[C@H]1[C@H](Oc2cccc(C(F)(F)F)c2-c2ccc(F)c(F)c2)O[C@H](CO)[C@H](O)[C@@H]1O
- C0 [1]: 3190 ng/mL
- half-life [2]: 1.26 h
- Vd [3]: 2.39 L/kg
- clearance [4]: 28 mL/min/kg
- Tlast [5]: 8 h
- AUC(0-t) [6]: 1790 ng·h/mL
- AUC(0-inf) [7]: 1810 ng·h/mL
- MRT last [8]: 1.34 h
- MRT inf [9]: 1.43 h
- %AUCextra [10]: 1.07%
- AUMC [11]: 7.31%
- Cmax [12]: 472 ng/mL
- Tmax [13]: 2.64 h
- half-life [14]: 1.8 h
- AUC(0-t) [15]: 1830 ng·h/mL
- AUC(0-inf) [16]: 1860 ng·h/mL
- MRT last [17]: 3.53 h
- MRT inf [18]: 3.67 h
- %AUCextra [19]: 1.64%
- AUMC [20]: 5.96%
- bioavailability [21]: 30.7%
- IC50 (FmlH (Escherichia coli)): 240 nM

Compound: CC(=O)N[C@H]1[C@H](Oc2cccc(C(F)(F)F)c2-c2cccc(CS(C)(=O)=O)c2)O[C@H](CO)[C@H](O)[C@@H]1O
- IC50 (FmlH (Escherichia coli)): 450 nM

Compound: CS(=O)(=O)Nc1cccc(-c2ccccc2C[C@@H]2O[C@H](CO)[C@H](O)[C@H](O)[C@H]2F)c1
- IC50 (FmlH (Escherichia coli)): 7300 nM

Compound: CC(=O)N[C@H]1[C@H](Oc2cccc(C(F)(F)F)c2-c2cccc(N(C)S(=O)(=O)O)c2)O[C@H](CO)[C@H](O)[C@@H]1O
- IC50 (FmlH (Escherichia coli)): 2000 nM

Compound: CC(=O)N[C@H]1[C@H](Oc2cccc(C(F)(F)F)c2-c2ccccc2F)O[C@H](CO)[C@H](O)[C@@H]1O
- IC50 (FmlH (Escherichia coli)): 710 nM

Compound: COc1cc(F)cc(-c2c(O[C@@H]3O[C@H](CO)[C@H](O)[C@H](O)[C@H]3NC(C)=O)cccc2C(F)(F)F)c1
- IC50 (FmlH (Escherichia coli)): 6000 nM

Compound: CC(=O)N[C@H]1[C@H](Oc2cccc(C(F)(F)F)c2-c2ccc(F)cc2)O[C@H](CO)[C@H](O)[C@@H]1O
- C0 [1]: 4430 ng/mL
- half-life [2]: 1.47 h
- Vd [3]: 1.42 L/kg
- clearance [4]: 13.6 mL/min/kg
- Tlast [5]: 8 h
- AUC(0-t) [6]: 3660 ng·h/mL
- AUC(0-inf) [7]: 3740 ng·h/mL
- MRT last [8]: 1.59 h
- MRT inf [9]: 1.75 h
- %AUCextra [10]: 1.9%
- AUMC [11]: 10.8%
- Cmax [12]: 1480 ng/mL
- Tmax [13]: 2 h
- half-life [14]: 1.92 h
- Tlast [22]: 8 h
- AUC(0-t) [15]: 6070 ng·h/mL
- AUC(0-inf) [16]: 6560 ng·h/mL
- MRT last [17]: 3.18 h
- MRT inf [18]: 3.75 h
- %AUCextra [19]: 7.55%
- AUMC [20]: 21.6%
- bioavailability [21]: 52.7%
- concentration at 24 h [23]: 15.8 ng/mL
- concentration at 24 h [24]: 66.3 ng/mL
- IC50 (FmlH (Escherichia coli)): 190 nM

Compound: COc1cc(-c2c(O[C@@H]3O[C@H](CO)[C@H](O)[C@H](O)[C@H]3NC(C)=O)cccc2C(F)(F)F)cc(C(F)(F)F)c1
- IC50 (FmlH (Escherichia coli)): 18000 nM
